Screening data from PubChem BioAssay.
Compounds with a hit are over-represented: about 2.5% of the library has one in this group of screens.
TRPML3 ag – human TRPML3 channel agonists, primary screen, cell-based, HEK293 TRPML3-YFP, Fluo-8 calcium fluorescence, 3 µM | 100% = the carbachol control signal | activation, % at 3 µM | hit rate 0.29% among 220,000;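 active means activation above its plate's cutoff, the mean activation of the plate's test wells plus 3 SD, cut at about 12% in these data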
Target sequence (Q8TDD5 whole entry, looked up): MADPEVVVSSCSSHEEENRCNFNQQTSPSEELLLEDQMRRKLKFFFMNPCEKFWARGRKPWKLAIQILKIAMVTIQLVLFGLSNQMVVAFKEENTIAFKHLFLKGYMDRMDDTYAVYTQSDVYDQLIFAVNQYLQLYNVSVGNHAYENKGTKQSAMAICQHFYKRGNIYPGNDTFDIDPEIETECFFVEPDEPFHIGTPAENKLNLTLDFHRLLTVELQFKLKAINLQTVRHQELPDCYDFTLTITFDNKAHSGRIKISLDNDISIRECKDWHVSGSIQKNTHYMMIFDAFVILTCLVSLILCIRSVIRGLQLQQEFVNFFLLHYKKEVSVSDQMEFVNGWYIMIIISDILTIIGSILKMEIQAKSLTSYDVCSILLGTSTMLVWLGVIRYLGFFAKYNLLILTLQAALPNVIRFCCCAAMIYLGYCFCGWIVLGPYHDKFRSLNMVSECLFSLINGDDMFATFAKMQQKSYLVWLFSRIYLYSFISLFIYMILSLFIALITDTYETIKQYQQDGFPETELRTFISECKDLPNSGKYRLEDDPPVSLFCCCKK
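Material: TRPML3-YFP stable HEK293 cells | Dosing: One concentration, 3 µM nominal, 0.3% DMSO | Timing: 125 s total fluorescence read per well | Technique: Fluo-8 calcium dye fluorescence, ex 470-495, em 515-575 nm | Measure: Percent activation from peak-to-basal fluorescence ratio, scaled between DMSO and carbachol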
OX1R antag-1 – antagonists of human orexin 1 receptor (OX1R). Orexin/Hypocretin receptor type 1 (Homo sapiens), O43613. OX1R-expressing cells, FRET antagonist read-out. inhibition, % at 6.6 µM. hit rate 1.8% among 330,000; in the data active means inhibition mostly above about 38%, no sharp cut-off; inactive means mostly below about 40%
zfTRPN1 agonist – zebrafish TRPN1 channel agonists, primary screen, cell-based, HEK293, calcium fluorescence. HEK293 zebrafish TRPN1-YFP, Fluo-8 calcium fluorescence; 100% = response to 87 µM carbachol. activation, % at 3 µM. hit rate 0.18% among 220,000;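 active means activation above its plate's cutoff, the mean activation of test wells on that plate plus 3 SD, cut at about 19% in these data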
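Control set: carbachol 87 µM as high control, DMSO as low control; system: HEK293 stable line with zebrafish TRPN1-YFP; read-out: % activation versus carbachol response; detection: intracellular calcium fluorescence with Fluo-8; doses: single test compound dose, 3 µM nominal, 0.3% DMSO; schedule: dye 1 h 37 °C plus 30 min RT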
OX1R antag-2 – OX1R (HCRTR1) antagonists, primary screen, fluorescence, CHO/OX1R cells, Fluo-8 calcium, orexin A; AID 434989, 2010; hit rate 0.43% among 330,000; inhibition, % at 5 µM; Orexin/Hypocretin receptor type 1 (Homo sapiens), O43613; Fluo-8 calcium fluorescence;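 active means inhibition above its plate's threshold, mean inhibition of all tested compounds on the plate plus 3 SD, cut at about 37% in these data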
CHO parental Ca – ATP-evoked calcium signal inhibitors, parental CHO, primary screen, counter-screen for OX1R antagonist project, cell-based, fluorescence, Fluo-8 calcium dye; parental CHO-K1, ATP-induced calcium, Fluo-8 fluorescence; inhibition, % at 5.6 µM; hit rate 0.63% among 330,000; AID 463079, 2010;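 active means inhibition above that plate's mean sample inhibition plus 3 SD, cut at about 26% in these data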
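Test system: parental CHO cells; detection: calcium-sensitive Fluo-8 fluorescence; evaluation: percent inhibition of calcium signal; also added: ATP as calcium-mobilizing challenge; repeats: one well per compound; control set: ATP-challenged DMSO wells low, unchallenged DMSO wells high; compound: single nominal dose of 5.6 µM per compound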
Hits are given with their value; 0 = inactive; - = not tested or not shown.

SMILES	TRPML3 ag	OX1R antag-1	zfTRPN1 agonist	OX1R antag-2	CHO parental Ca
CCOc1cccc(/C=C/c2ccc3cccc(O)c3n2)c1O	-	0	-	0	0
COc1ccc(/C=N/NC(=O)CCn2c3ccccc3c3ccccc32)cc1OC	0	59	0	0	0
CCC/C(C)=N/NC(=O)c1ccccc1O	0	0	0	0	0
CCc1cccc(C)c1N=Cc1c(O)c2ccccc2oc1=O	-	54	-	0	0
O=C(O)CNc1nc(Cl)ccc1[N+](=O)[O-]	0	64.0	0	0	0
CCN(CC)c1ccc(-c2nn3c(-c4ccccc4OC)nnc3s2)cc1	0	39	0	0	30
CCOC(=O)C(=O)Nc1ccc(OCc2ccccc2)cc1	0	0	0	0	0
Cc1nc(SCc2nc3ccccc3[nH]2)c2oc3ccccc3c2n1	0	79	0	0	0
N#Cc1cc(Nc2c(N)nc[nH]c2=O)c([N+](=O)[O-])cc1C#N	-	48	-	0	0
Cc1cc(C)nc(/N=C(\N)Nc2ccc(CC(=O)OC(C)C)cc2)n1	-	0	-	67	41
CCCn1c(=NC(=O)c2ccco2)c(C(=O)OCC)cc2c(=O)n3ccccc3nc21	0	32	0	0	0
Cc1ccc(C(C[N+](=O)[O-])Sc2ccc(N)cc2)cc1 (centres undefined)	0	0	0	0	0
O=C(CN1CCOCC1)Nc1ccc2c(c1)OCCO2	0	0	0	0	0
COc1cccc(N2CCN(C(=O)C3CCCN(c4ncnc5c4nc4n5CCCCC4)C3)CC2)c1 (centres undefined)	-	0	-	0	0
CCOC(=O)c1sc(NC(=O)Nc2ccc(Cl)cc2)nc1C	0	0	0	0	43
CCC1(C)NC(=O)N(CC(=O)NCC(=O)Nc2c(C)cc(C)cc2C)C1=O (centres undefined)	-	0	-	0	0
O=C(Nc1nc2ccccc2s1)C1CCN(S(=O)(=O)c2cc([N+](=O)[O-])ccc2Cl)CC1	0	84	0	51	80
CC(=O)c1c(C)[nH]c(C(=O)OCC(=O)N2CCc3ccccc3C2)c1C	-	0	-	0	0
CCOC(=O)C1=C(CSc2nc3ccccc3s2)NC(=O)NC1c1cc(C)ccc1C (centres undefined)	0	49	0	0	0
CCS(=O)(=O)N1CCC(C(=O)OCC(=O)c2ccc(Br)cc2)CC1	0	0	0	0	50
Cc1cc(C)nc(/N=C(\N)Nc2ccc(OCc3ccccc3)cc2)n1	102	0	111	105	89
NC(=O)C1CCN(C(=O)CCSCc2ccc(Cl)c(Cl)c2)CC1	-	0	-	0	0
COc1ccccc1NC(=O)c1ccccc1C(=O)Nc1ccccc1OC	-	0	-	0	0
COC(=O)Cn1c(=NC(=O)c2cc(-c3cccs3)nc3ccccc23)sc2cc(S(N)(=O)=O)ccc21	0	0	0	0	35.5
COc1ccc(CN(C)C(=O)c2cc(S(=O)(=O)NCc3ccccc3)ccc2C)c(OC)c1	-	33	-	0	0
SMILES	TRPML3 ag	OX1R antag-1	zfTRPN1 agonist	OX1R antag-2	CHO parental Ca
Cc1c(NC(=O)c2ccc([N+](=O)[O-])o2)cccc1-c1nc2ncccc2o1	-	63	-	0	0
CCOC(=O)c1c(C)[nH]c(C)c1S(=O)(=O)NCc1ccc(OCC)cc1	-	0	-	0	0
CNC(=O)c1cccc(NC(=O)c2ccccc2OCc2ccccc2)c1	-	0	-	0	0
N=c1c(C(=O)NCCN2CCOCC2)cc2c(=O)n3ccccc3nc2n1CCc1ccccc1	-	62	-	0	0
COc1cc(C(=O)NNC(=O)CSc2nnc3ccccn23)cc(OC)c1OC	-	0	-	0	0
CC(C)(C)C(=O)/C(=C\c1ccc([N+](=O)[O-])cc1)n1cncn1	0	101	0	0	0
COc1ccccc1CNC(=O)Cn1ccc2cc(S(=O)(=O)N3CCCC3)ccc21	-	0	-	0	0
C=C(C)CN(CC)C(=O)CCc1nnc(CCCc2ccccc2)o1	0	0	0	0	0
O=C(COc1ccc2c(c1)OCO2)Nc1ccccc1F	0	0	0	0	0
CCOC(=O)Cc1csc(NC(=O)Nc2ccc(OC(F)(F)F)cc2)n1	0	0	0	0	29
O=C(OCc1ccccc1)/C(=C(\O)c1ccccc1Br)c1ccc(-c2ccccc2)cn1	-	0	-	0	0
O=C1c2ccccc2C(=O)N1C1CCCCC1	-	0	-	0	0
CCOC(=O)c1cnc(SCC(=O)Nc2ccc(NC(C)=O)c(OC)c2)nc1N	0	0	0	0	0
Nc1nc2c(s1)COc1ccccc1-2	0	0	0	0	0
O=C(COC(=O)c1ccc(Br)cc1)NC(=O)NCc1ccccc1	-	0	-	0	0
CCOC(=O)c1cc2c(=O)n3cccc(C)c3nc2n(CC(C)C)c1=NC(=O)c1ccco1	0	54	0	0	0
O=C(/C=C/c1ccccc1)C1C(=O)c2ccccc2C1=O	0	0	0	0	0
CC(C)N(C(=O)c1sc2cc([N+](=O)[O-])ccc2c1Cl)C(C)C	0	0	0	0	0
CCN(CC)C(=O)c1oc2ccc(S(=O)(=O)N3CC(C)CC(C)C3)cc2c1C (centres undefined)	-	0	-	0	41
N=c1c(C(=O)NCCc2ccccc2)cc2c(=O)n3ccccc3nc2n1CCCN1CCOCC1	-	45	-	0	0
O=C(O)c1cccc(Nc2cc(Cl)c3nonc3c2[N+](=O)[O-])c1	0	58	0	0	0
O=C(O)CCCNc1ccc([N+](=O)[O-])c(NCCCC(=O)O)n1	0	0	0	0	0
Cc1cc(OCC(=O)NNC(=O)c2cccs2)ccc1Br	-	0	-	0	0
c1ccc(-c2cc3cc4c(cc3cn2)OCO4)cc1	-	72	-	0	0
CON(c1nc(N(C)C)nc(N(C)C)n1)S(=O)(=O)c1ccccc1Cl	0	31	0	0	0
SMILES	TRPML3 ag	OX1R antag-1	zfTRPN1 agonist	OX1R antag-2	CHO parental Ca
OCCN1CCOCCOc2ccccc2OCCOCC1	-	0	-	0	0
Clc1ccc(CON/C=N/c2ncnc3sccc23)c(Cl)c1	0	45.4	0	0	0
COc1ccccc1NC(=O)c1cnc(Nc2ccccc2OC)c2ccccc12	0	74	0	0	0
NS(=O)(=O)c1ccc(CCNC(=O)c2ccc(C#CC3(O)CCCCC3)cc2)cc1	0	0	0	0	0
O=C(CN1C(=O)C2C3C=CC(C3)C2C1=O)OCC(=O)c1ccc([N+](=O)[O-])cc1 (centres undefined)	-	58	-	0	0
O=C(CSc1n[nH]c(=O)n1C1CC1)Nc1ccccc1	-	0	-	0	0
Oc1ccc(N=Nc2ccc3ccccc3c2)cc1	-	0	-	0	43
